This is a sample that favours compounds with a hit; in the whole collection about 1.7% have one here.
PfHsp90 set2: reduces growth (ATP signal) of yeast expressing P. falciparum Hsp90; inhibition, % at 9.4 µM; S. cerevisiae expressing PfHsp90, BacTiter-Glo ATP, 48 h; yeast lacking PDR1 and PDR3 efflux regulators; AID 504621; 310,000 tested, 0.32% active;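 active = every replicate shows inhibition above about 80%, whatever the replicate mean, limit read from the data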;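 note: 0% = DMSO neutral controls and 100% = 20 µM radicicol positive controls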
SKKanGAS inh: inhibitors of SKKanGAS S. pyogenes growth in kanamycin (SK-promoter or general growth effect). inhibition, % at 7.5 µM. 300,000 tested, 1.3% active. BacTiter-Glo, 6 h;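 active = mean replicate score, as percent of positive control median, at least 50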;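 note: strain carries kanamycin resistance gene driven by streptokinase promoter and grows in 40 µg/ml kanamycin; loss of luminescence reflects streptokinase promoter inhibition or plain growth inhibition; 0% = median of DMSO wells and 100% = positive control at its reference dose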
FN deposit inh: fibronectin deposition inhibition; AH1F fibroblasts, Alexa488-fibronectin deposition fluorescence, overnight; inhibition, % at 12.6 µM; 350,000 tested, 0.086% active; AID 743247;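 active = mean inhibition across replicates of 30% or more, regardless of how many single replicates reach that level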;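 note: positive control wells lacked labelled fibronectin entirely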
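Assay system: AH1F fibroblast monolayer, labelled fibronectin deposition. Amount: 10000 cells per well. Also added: labelled fibronectin 24 nM. Compound: single-point pinned compound. Incubation: cell attachment 1 h, compound and FN exposure overnight. Detection: fluorescence after three HBSS washes, excitation 485 nm, emission 525 nm. Read-out: inhibition of fibronectin deposition signal.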
Rtt109 HAT inh: inhibitors of Candida albicans Rtt109/Vps75 histone acetyltransferase; 330,000 tested, 0.16% active; Q5AAJ8; inhibition, % at 34.9 µM; purified Rtt109/Vps75, ThioGlo CoA-SH fluorescence, 4 h;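 active = inhibition of at least 50% in every replicate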
Target sequence (Q5AAJ8 whole entry, looked up): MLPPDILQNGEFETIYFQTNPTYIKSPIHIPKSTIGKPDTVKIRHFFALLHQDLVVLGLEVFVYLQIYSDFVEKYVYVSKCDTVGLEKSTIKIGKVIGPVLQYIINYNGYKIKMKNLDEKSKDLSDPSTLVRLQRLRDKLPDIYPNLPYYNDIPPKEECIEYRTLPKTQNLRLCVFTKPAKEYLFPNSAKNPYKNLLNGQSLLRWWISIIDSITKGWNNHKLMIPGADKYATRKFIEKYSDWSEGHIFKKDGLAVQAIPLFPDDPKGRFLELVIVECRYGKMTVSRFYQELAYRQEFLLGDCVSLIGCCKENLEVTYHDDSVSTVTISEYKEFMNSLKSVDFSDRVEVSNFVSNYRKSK
PglD inh: blocks C. jejuni PglD acetyltransferase activity; AID 602405; inhibition, % at 12.5 µM; 360,000 tested, 0.098% active; purified PglD enzyme, DTNB colorimetric CoA detection; in the data active = inhibition above about 16%, passing the limit was not always enough
CSC inhib: blocks cancer stem cells; cancer stem cell-like cells viability, luminescence; inhibition, % at 7.5 µM; 300,000 tested, 1.1% active; AID 2717; in the data active = inhibition above about 75%; tested in HMLE shEcad cells
* marks the source's active call; other numbers are inactive results; ? = inconclusive; . = not tested or not shown.

SMILES	PfHsp90 set2	SKKanGAS inh	FN deposit inh	Rtt109 HAT inh	PglD inh	CSC inhib
CC(=O)Nc1ccc(OCC(O)Cn2c3ccccc3c3ccccc32)c(C)c1 (stereo not drawn)	-5	11	.	12	-2	78*
CO[C@@H]1CN(C)C(=O)c2cc(NC(C)=O)ccc2OC[C@@H](C)N(CC2CC2)C[C@@H]1C	.	.	-5	.	0	.
CC(=O)N1c2ccc(Cl)cc2C2C=CCC2C1c1cccc2ccccc12 (stereo not drawn)	23	.	.	0	.	78*
O=C(Cc1ccc(Cl)cc1)Nc1ccc(-c2cc3ccccc3oc2=O)c(Cl)c1	-24	23	3	-5	-5	82*
COc1ccc(/C=C/C(=O)NC(=S)NNC(=O)c2cccnc2)cc1	38	60*	8	7	.	13
Cc1cc(C)cc(C(=O)Oc2coc(CSc3nnc(NC(=O)C4CC4)s3)cc2=O)c1	-3	10	3	-11	.	40
CCNC(=O)[C@H]1[C@H](CO)[C@H]2Cn3c(ccc(-c4ccc(F)cc4)c3=O)[C@@H]1N2C	.	.	.	.	8	.
c1ccc(-c2ccc(C3=Nn4c(nnc4-c4cccs4)SC3)cc2)cc1	0	51*	-14	3	3	6
CC(C)(C)OC(=O)N[C@@H](Cc1ccccc1)c1nnc(S(=O)(=O)Cc2ccccc2)o1	.	.	.	.	.	131*
CC(C)(C)c1cc(C(=O)NNc2cccc(Cl)c2)n(Cc2ccccc2)n1	-2	32	-4	-1	4	128*
CCCCCCc1cc2cc(-c3nnc(-c4ccccc4O)o3)c(=O)oc2cc1O	-16	98*	.	9	2	109*
CCC(=O)N1CC[C@@H]2[C@H](CO)Nc3ccc(C#Cc4cccc(OC)c4)cc3[C@@H]21	.	.	2	.	-3	.
CCCCOC(=O)Cn1c(=O)n(CC(=O)OCCCC)c2ccccc21	-2	6	.	15	2	-2
COc1ccc(-c2ccc(C(C)=O)cc2)cc1[C@H]1[C@@H]2C=CCC[C@@]2(C)C(=O)N1Cc1ccccc1	17	.	9	-13	-2	68
Cc1cccc(C(=O)Nc2scc(-c3ccc(Br)cc3)c2C(=O)O)c1	-16	89*	0	-4	-2	17
C[C@@H]1CN([C@H](C)CO)C(=O)c2cc(N(C)C)ccc2O[C@@H](C)CCCCO[C@@H]1CN(C)S(C)(=O)=O	.	.	.	.	-2	.
COC(=O)c1[nH]nc2c1C(=O)N(Cc1ccccc1)C2=O	6	1	.	0	-1	-13
O=C1c2cccc3cccc(c23)C(=O)N1c1nccs1	.	3	.	13	4	.
CN(C)C(=O)c1cccc(-c2ccccc2[C@@H]2[C@@H](C#N)N(C(=O)C3CCCC3)[C@H]2CO)c1	.	.	-7	.	.	.
CC(C)(C)C1C/C(=C/c2ccccn2)C(=O)/C(=C/c2ccccn2)C1 (stereo not drawn)	100*	5	.	2	6	67
O=C(CCc1ccccc1)NNC(=S)NC(=O)c1ccccc1	-22	64*	.	-3	3	3
C/C=C/c1ccccc1[C@H]1[C@H](C#N)N(C(=O)c2cccnc2)[C@H]1CO	.	.	-4	.	.	.
Nc1ccc(N(CCO)CCO)cc1	22	7	-7	-1	.	3
CCN1/C(=C/c2ccc3cc(C)cc(C)c3[n+]2CC)Sc2cc(C)ccc21	102*	.	-6	82*	-3	.
C[C@@H]1CN([C@H](C)CO)C(=O)c2cccc(NS(=O)(=O)c3ccc(Cl)cc3)c2O[C@@H]1CN(C)C(=O)Nc1ccc2c(c1)OCO2	.	.	-5	.	4	.
SMILES	PfHsp90 set2	SKKanGAS inh	FN deposit inh	Rtt109 HAT inh	PglD inh	CSC inhib
C[C@H](NC(=O)C[C@H]1C[C@@H]2c3cc(NC(=O)CN(C)C)ccc3O[C@@H]2[C@@H](CO)O1)c1ccccc1	.	.	-4	.	1	.
Cc1ccc(C)c(/C=C/C(=O)c2ccccc(=O)c2O)c1	103*	99*	-1	.	8	92*
CCc1ccc(C(c2ccc(CC)cc2)C(Cl)Cl)cc1	26	.	.	-11	3	18
C[C@H]1CCCCO[C@@H](CN(C)S(=O)(=O)c2cn(C)cn2)[C@@H](C)CN([C@@H](C)CO)C(=O)c2cc(NC(=O)CCC(F)(F)F)ccc2O1	.	.	.	.	-1	.
O=C(Oc1ccc(Cl)c2cccnc12)c1ccco1	-42	87*	.	-4	-6	2
Oc1cccc(-c2nc3ccc4ccccc4c3c3c2CCC3)c1	?	63*	.	2	.	-5
CC(=O)c1ccc(N2CCN(c3ncccn3)CC2)c([N+](=O)[O-])c1	-9	-1	-4	-2	5	.
O=C(Nc1ccccc1)Nc1sccc1-c1nc2ccccc2s1	6	5	6	8	0	20
CCCC(=O)Nc1ccc2c(c1)OC[C@H](C)N(C(=O)CC)C[C@@H](C)[C@H](OC)CN(C)C2=O	.	.	-31	.	-1	.
Clc1ccc(N/N=C/c2cccnc2)cc1	29	-4	2	-3	6	85*
O=C1C(=O)c2cccnc2-c2ncccc21	.	.	45*	.	.	.
Cc1ccc(-c2cc(-c3ccc(C)o3)nc(N)c2C#N)cc1	10	6	.	-1	.	2
Oc1cccc(NC(=S)N=Nc2c(O)[nH]c3ccccc23)c1	-11	20	-4	21	-14	9
C=CC[n+]1c(/C=C2\C=Cc3cc(C)ccc3N2CC)ccc2ccccc21	13	29	2	24	.	49
NC(=S)N/N=C/c1ccc(C23CC4CC(CC(C4)C2)C3)cc1	.	100*	.	.	.	113*
Cc1ccc(NC(=S)c2nc3ccccc3[nH]2)c(C)c1	-72	82*	-2	8	-4	35
COC(=O)c1ccccc1NC1=C/C(=N\S(=O)(=O)c2ccc(C(=O)O)cc2)c2ccccc2C1=O	-6	93*	.	22	1	.
CCc1ccc(-c2cc3c(=O)n(CC(=O)NCCN4CCCCC4C)nc(C)n3n2)cc1 (stereo not drawn)	6	-1	1	4	-2	80*
O=C(Cc1cccnc1)N1CC2(C1)[C@H](c1ccccc1)[C@H](CO)N2C(=O)C1CC1	.	.	-4	.	.	.
CCOc1ccc(N2C(=O)/C(=C\c3ccccc3OC)S(=O)(=O)C2c2cccc([N+](=O)[O-])c2)cc1 (stereo not drawn)	110*	-2	.	-1	.	-9
Cc1c(Cl)sn(-c2ccc(Cl)cc2)c1=O	111*	.	15	-4	-3	.
O=C(N/N=C(\Cc1ncc[nH]1)c1ccccc1)c1ccccc1	.	9	3	.	.	20
CCc1cc2cc(C(=O)Nc3ccc(F)cc3)sc2s1	-10	5	-9	-19	7	-1
COc1ccc(/C=N/Nc2cc(C)nc3ccccc23)cc1	-7	2	9	1	-9	32

Screens from PubChem BioAssay.
